Bioassay records: PubChem BioAssay, several laboratories
XBP1 UPR activ: activators of adaptive arm of unfolded protein response (XBP1); CHO-XBP1 luciferase reporter, IRE1-XBP1 UPR activation, luminescence; percent of tunicamycin response, DMSO as zero; activation, % at 20 µM; 0.33% of 330,000 active; AID 463104;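 active means versus positive control, 20 µM dose yields 30% or more activation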;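 further: 100% = tunicamycin at 10 µg/mL and 0% = DMSO only wells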
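Material: CHO cell line with stable XBP1 luciferase reporter; buffer or medium: F12 medium containing 10% fetal bovine serum; compound: single point, 20 µM final compound, 1% DMSO; incubation: 6 h treatment, 37 °C; measured by: glow luminescence from Steady-Glo reagent; evaluation: activation, % of tunicamycin; control set: tunicamycin high, DMSO low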
CHOP inhibitor: CHOP inhibition in unfolded protein response; inhibition, % at 10 µM; 3.8% of 220,000 active; CHO-K1 CHOP-promoter luciferase, tunicamycin-induced, 15-18 h;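 active means compounds that reduced the stress-induced luciferase reporter signal by more than about 70% of percent inhibition, limit read from the data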;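 further: 0% = tunicamycin plus vehicle and 100% = wells without tunicamycin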
B2AR ag: agonists of human beta-2 adrenergic receptor inducing internalization; P07550; Am2.2-beta2AR cells, FAP receptor internalization, flow cytometry; response, % (concentration not given with the values); 0.43% of 340,000 active; AID 504454;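 active means response above a set limit, near 3 SD of response in nonfluorescent compounds, cut at about 42% in these data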
Target sequence (P07550 whole entry, looked up): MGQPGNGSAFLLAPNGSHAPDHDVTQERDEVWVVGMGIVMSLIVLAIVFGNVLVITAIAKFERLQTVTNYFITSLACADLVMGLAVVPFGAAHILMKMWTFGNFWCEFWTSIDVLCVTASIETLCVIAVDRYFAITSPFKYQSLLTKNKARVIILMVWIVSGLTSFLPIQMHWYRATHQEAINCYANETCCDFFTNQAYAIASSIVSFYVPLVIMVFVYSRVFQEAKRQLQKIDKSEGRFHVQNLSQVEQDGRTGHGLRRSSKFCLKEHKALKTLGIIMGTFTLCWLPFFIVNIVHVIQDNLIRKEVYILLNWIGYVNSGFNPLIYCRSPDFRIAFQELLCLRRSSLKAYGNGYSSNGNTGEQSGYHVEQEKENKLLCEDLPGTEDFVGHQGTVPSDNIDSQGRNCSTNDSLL
UPR CHOP act: activators of apoptotic arm of unfolded protein response (CHOP); 0.34% of 330,000 active; AID 449763; CHO-CHOP luciferase reporter, UPR activation, luminescence; percent of tunicamycin response over DMSO baseline; activation, % at 10 µM;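 active means at 10 µM dose, activation of 40% or more, normalized to positive control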;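 further: 100% = tunicamycin at 10 µg/mL and 0% = DMSO alone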
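System: CHO-CHOP luciferase reporter cell line | Buffer or medium: F12 medium containing 10% fetal bovine serum | Doses: One dose, 10 µM in 0.5% DMSO | Times: 6 h compound exposure at 37 °C after overnight seeding | Signal: Luciferase luminescence | Read-out: % activation vs tunicamycin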
VLA-4 inh: inhibition in a human VLA-4 binding assay; VLA-4 expressing cells, ligand binding flow cytometry; inhibition, % (about 7 µM as worked out from the volumes in the protocol); 0.2% of 330,000 active; AID 2557; in the data active means inhibition above about 50%
VLA-4 allo CP: confirmation of allosteric modulators of human VLA-4 integrin; shares compounds with VLA-4 inh; U937 cells, HUTS-21 LIBS mAb binding, flow cytometry; LDV ligand present at threefold Kd; inhibition, % at 6.7 µM; 2% of 1,300 active; in the data active means inhibition above about 40%;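 further: 0% = ligand without compound and 100% = no ligand background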
* marks the source's active call; other numbers are inactive results; nt = no result shown. The full list was thinned out, with hits kept by preference.

SMILES	XBP1 UPR activ	CHOP inhibitor	B2AR ag	UPR CHOP act	VLA-4 inh	VLA-4 allo CP
N#CC1=C(S)N=C(N)C(c2nc(-c3ccccc3)cs2)C12CCCC2 (stereo unspecified)	2	24	30	3	91*	-2
CC(=NN1CC(=O)NC1=O)c1ccc([N+](=O)[O-])o1	nt	nt	3	nt	nt	nt
CCOC(=O)C1=C(C)NC(=S)NC1c1ccc(OCC(=O)N2CCCCCC2)cc1 (stereo unspecified)	-3	nt	4	-1	-4	nt
O=C(CSc1ccc2nnc(-c3cccnc3)n2n1)NCC1CCCO1 (stereo unspecified)	0	-7	2	-2	-20	2
Cn1c(=O)[nH]c(=O)c2[nH]c(CN3CCN(Cc4ccccc4)CC3)nc21	-1	6	8	3	-4	nt
CCc1cccc(C)c1NC(=O)C1CCN(C(=O)c2ccc([N+](=O)[O-])cc2)CC1	-4	13	0	0	56*	1
O=C(Nc1cc(Oc2ccc(Cl)cc2)cc([N+](=O)[O-])c1)c1ccco1	1	50	36	0	20	nt
O=S(=O)(Nc1ccc2oc(-c3ccccc3)nc2c1)c1ccccc1	5	nt	0	4	5	nt
CCOC(=O)c1cnn(-c2ccc([N+](=O)[O-])cc2)c1N	2	13	-4	3	9	nt
COC(=O)c1c(C)[nH]c(C(=O)C(C)OC(=O)C2CC2)c1C (stereo unspecified)	-1	nt	4	3	0	-4
O=C1CC(SCc2nc3ccccc3[nH]2)C(=O)N1c1cccc(Cl)c1 (stereo unspecified)	-1	22	-8	6	7	nt
O=Cc1cc2cc3c(cc2nc1Cl)OCCO3	-1	-21	nt	1	11	nt
COc1ccc(CNC(=O)C2CCCN(c3ncnc4c3nc3n4CCCCC3)C2)cc1 (stereo unspecified)	-3	nt	-9	-2	-3	nt
COc1ccc(C(=O)NC(C)c2nnc(SCC(=O)Nc3nc4ccccc4s3)n2C)cc1 (stereo unspecified)	-3	1	-11	0	-10	4
CCOC(=O)c1c(C)[nH]c(C(=O)COC(=O)c2cccnc2Cl)c1C	4	nt	-1	8	-12	nt
Cc1ccc(S(=O)(=O)N2CCOCC2)cc1C(=O)NC(=S)N1CC(C)OC(C)C1 (stereo unspecified)	-1	-3	-5	-1	19	nt
N#CC1=C(S)N=C(N)C(c2nc(-c3ccccc3)cs2)C12CCCCC2 (stereo unspecified)	-4	-3	14	2	-4	nt
COC(=O)c1cn(C(=O)c2ccc(OC)cc2)c2ccccc12	12	nt	3	-2	-4	nt
CCn1c(SC)nnc1C1CCN(CC(=O)Nc2ccccc2N2CCOCC2)CC1	-2	nt	-1	0	-5	nt
CCOC(=O)c1c(NC(=O)C2c3ccccc3Oc3ccccc32)sc(C(=O)N(CC)CC)c1C	4	43	11	8	-2	3
CC(NC(=O)NC1CCCCC1)c1ccc2c(c1)OCO2 (stereo unspecified)	0	31	-28	0	41	8
COC(=O)c1ccccc1NC(=O)C1CCN(C(=O)c2cc(OC)cc(OC)c2)CC1	0	3	0	0	5	-5
CC(=O)Oc1ccc(NC(=O)Cc2ccccc2)c(C(=O)O)c1	-2	-2	-9	-2	52*	-2
O=C(c1cc(F)c(F)cc1Cl)N1CCN(c2ncccn2)CC1	-5	nt	-3	-1	2	nt
O=C(CSCc1cccc(Br)c1)N=Nc1c(O)[nH]c2ccccc12	1	24	8	-1	57*	-15
SMILES	XBP1 UPR activ	CHOP inhibitor	B2AR ag	UPR CHOP act	VLA-4 inh	VLA-4 allo CP
Cc1ccc(NC(=O)Nc2ccccc2C(N)=O)cc1	3	24	-7	21	-1	8
CCNc1c(NCC)c(=O)c1=O	-1	-7	5	0	34	nt
O=[N+]([O-])c1ccccc1Oc1ncccc1[N+](=O)[O-]	5	-18	7	1	72*	10
Cc1cc(Cl)c(S(=O)(=O)N2CCCC2)cc1OCC(N)=O	3	3	-1	1	17	nt
C[C@@H](NC(=O)[C@@H]1Cc2ccccc2CN1)C(=O)NC1CCCCC1	-3	nt	-1	0	51*	-1
COc1cc2nc(N(CCCN(C)C)C(=O)c3ccc(S(=O)(=O)N4CCc5ccccc54)cc3)sc2cc1OC	1	nt	12	0	-8	nt
COC(=O)[C@]1(Cc2ccccc2)N[C@H](CN(C)C(=O)Nc2ccc(OC)cc2)[C@@H]2C(=O)N(Cc3ccccc3)C(=O)[C@@H]21	-2	nt	2	2	-2	5
Cc1cc(C)c(S(=O)(=O)NCc2ccc3c(c2)cc(C)n3C)c(C)c1	-1	71*	-8	-1	-4	nt
CCOC(=O)c1sc(NC(=O)CC)nc1C	-2	5	-33	1	13	nt
COc1ccc(C(CC(=O)O)c2ccc3c(c2)OCO3)cc1 (stereo unspecified)	-2	nt	-1	0	1	nt
CCOC(=O)C(Cc1ccccc1)C(=O)NCc1ccccc1 (stereo unspecified)	-6	nt	10	2	-5	nt
O=C(NCc1ccncc1)c1ccc(NS(=O)(=O)c2ccccc2)cc1	-4	nt	6	1	-2	nt
O=S(=O)(c1ccccc1)N1CCC(n2nnc3cc(F)ccc32)CC1	0	-11	-1	0	0	nt
Cc1cc(C(=O)O)ccc1N=Cc1c(O)ccc2ccccc12	-3	nt	13	3	19	nt
CC1Sc2ccc(S(=O)(=O)CCC(=O)N(C)Cc3ccccc3)cc2NC1=O (stereo unspecified)	-3	nt	-1	0	13	nt
C/C(=N\NC(=O)c1ccccc1)c1ccc2c(c1)OCO2	0	-6	4	2	71*	12
O=C(NCC(c1ccc(F)cc1)N1CCOCC1)c1nn(-c2ccccc2)c(=O)c2ccccc12 (stereo unspecified)	-1	nt	4	-1	5	nt
COc1cccc(-n2c(Cc3cc(=O)[nH]c(=O)[nH]3)nnc2SCC(=O)N2CCCC2)c1	1	-22	-2	1	-8	15
Cc1ccc(/C=C(\NC(=O)c2ccccc2)C(=O)NC2CCN(Cc3ccccc3)CC2)o1	-1	nt	1	1	2	nt
Nc1nc(F)nc2c1ncn2[C@@H]1O[C@H](CO)[C@@H](O)[C@H]1O	-7	nt	3	-4	6	1
COc1cccc(-c2nc(CS(=O)CC(=O)NC(C)CCc3ccccc3)c(C)o2)c1 (stereo unspecified)	-5	nt	4	0	3	nt
COc1ccc(Cl)cc1NC(=O)CN(C)C(=O)Cn1c(=O)oc2ccccc21	-2	nt	8	1	-17	-2
Cc1ccccc1-c1cc(C(=O)NCc2cccc(C(F)(F)F)c2)n(CC2CC(c3cccnc3)=NO2)n1 (stereo unspecified)	-5	nt	nt	-2	16	nt
O=C(Nc1ccccc1C(=O)N1CCCCC1)c1ccc(Cl)cc1Cl	4	nt	-11	-1	13	nt
